Experimental data as given in ChEMBL document CHEMBL5223087, “First-in-Class Cyclic Temporin L Analogue: Design, Synthesis, and Antimicrobial Assessment” (J Med Chem, 2021).
Values after ≈ are worked out from the molar mass of the structure shown. Active and inactive are the calls of the source. The rule behind the calls is not given here. Bridge positions count the residues as written; N and C are the ends. Square brackets hold non-standard residues; d marks the D form. Peptide text beside a SMILES is read from it.

Key:
Staphylococcus aureus [1] = experiment: Antimicrobial activity against MRSA-resistant Staphylococcus aureus ATCC 43300 assessed as reduction in colony formation at 12.5 uM incubated for 30 min by time kill assay; type: functional, organism-based
Staphylococcus aureus [2] = experiment: Antimicrobial activity against MRSA-resistant Staphylococcus aureus ATCC 43300 assessed as reduction in colony formation at 12.5 uM incubated for 24 hrs by time kill assay; type: functional, organism-based
Pseudomonas aeruginosa = experiment: Antimicrobial activity against Pseudomonas aeruginosa ATCC 27853 assessed as reduction in bacterial growth incubated for 16 to 18 hrs by microdilution susceptibility test; type: functional; settings: time 16-18 hrs
In short: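 Broth microdilution in Mueller–Hinton broth. Mid-log bacteria at 1 × 10⁶ CFU/mL final, peptide twofold serial dilutions 100 to 0.78 μM final. Incubated 16–18 h at 37 °C. MIC taken as the lowest concentration giving total (100%) growth inhibition.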

[3] = Membrano-lytic effect in bacterial inner membrane mimic DOPE/DOPG/CL (63:23:12) large unilamellar vesicles at 5 to 50 uM by varian cary eclipse fluorescence spectrometry analysis; type: cell membranes; settings: dose 5-50 µM
[4] = Induction of DOPG/CL (58:42) large unilamellar vesicles membrane fluidity at 5 uM (reference value: -0.32)
In short: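 LUVs of DOPG/CL 58/42 prepared by extrusion (0.1 μm), Laurdan 1 μM incorporated, hydrated in PBS pH 7.4; lipid 100 μM final. Peptide added at 5 or 30 μM; spectra recorded after 10 min at 25 °C. Fluidity expressed as GP = (I440 − I490)/(I440 + I490).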

Serum = experiment: Proteolytic stability in human serum incubated for 0.25 to 12 hrs by RP-UHPLC analysis; type: ADME, cell-free; settings: time 0.25-12 hrs
[5] = Disaggregation property of compound in LPS at 20 uM after 1 hr by Tht fluorescence based assay; type: physicochemical
In short: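 Peptide 20 μM incubated 1 h with LPS 1 mg/mL and ThT 25 μM. Aggregation read as ThT emission at 482 nm, excitation 450 nm. ThT alone and peptide alone served as controls.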

[6] = Induction of membrane leakage in DOPE/DOPG/CL (63:23:12) large unilamellar vesicles at 5 to 50 uM incubated for 10 mins; settings: dose 5-50 µM
In short: (§1)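 Free probe removed by Sephadex G-50 gel filtration. Peptide added at 5–50 μM. ANTS dequenching followed 10 min (excitation 385 nm, emission 512 nm). Leakage normalised to Triton X-100 maximum.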

[7] = Induction of DOPG/CL (58:42) large unilamellar vesicles membrane fluidity at 5 uM (reference value: -0.32)
HaCaT = experiment: Cytotoxicity against human HaCaT cells assessed as reduction in cell viability at 3.125 to 100 uM measured after 2 to 24 hrs by MTT assay; type: toxicity, cell-based; settings: dose lower 3.125 µM, time lower 2 hrs, dose upper 100 µM, time upper 24 hrs
In short: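 HaCaT keratinocytes seeded at 4 × 10⁴/well in DMEM with 4 mM glutamine and 2% FBS, no antibiotics, overnight at 37 °C, 5% CO2. Medium replaced with peptide-containing DMEMg for 2 or 24 h. MTT 0.5 mg/mL in Hank's buffer 4 h, formazan dissolved in acidified isopropanol, A570. Viability as % of untreated cells; mean of three independent experiments ± SEM.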

[8] = Induction of membrane leakage in DOPG/CL (58:42) large unilamellar vesicles at 5 to 50 uM incubated for 10 mins; settings: dose 5-50 µM; in short: as §1
[9] = Membrano-lytic effect in bacterial inner membrane mimic DOPE/DOPG/CL (63:23:12) large unilamellar vesicles at 10 uM by varian cary eclipse fluorescence spectrometry analysis; type: cell membranes
[10] = Membrano-lytic effect in bacterial inner membrane mimic DOPG/CL (58:42) large unilamellar vesicles at 30 uM by varian cary eclipse fluorescence spectrometry analysis; type: cell membranes

## CC[C@H](C)[C@H](NC(=O)[C@H](CCCNC(=N)N)NC(=O)[C@@H]1CCC(=O)NCCCC[C@H](NC(=O)[C@H](Cc2ccccc2)NC(=O)[C@H](Cc2c[nH]c3ccccc23)NC(=O)[C@@H]2CCCN2C(=O)[C@@H](NC(=O)[C@@H](N)Cc2ccccc2)C(C)C)C(=O)N[C@@H](CCCCN)C(=O)N[C@@H](Cc2ccccc2)C(=O)N[C@H](CC(C)C)C(=O)N1)C(=O)N[C@@H](CC(C)C)C(N)=O (H-FVPWFKKF[dL]ERIL-NH2; lactam 6-10)
Staphylococcus aureus [1]
  Activity: Active
Staphylococcus aureus [2]
  Activity: Active
Pseudomonas aeruginosa
  MIC: 100 µM (≈ 170 µg/mL)
[3]
  Activity: Active
[4]
  Activity: -0.23
Serum
  Stability: Stable
[5]
  Activity: Not Active
[6]
  Activity: Active
[7]
  Activity: -0.23
HaCaT
  Activity: Toxic
[8]
  Activity: Active
[9]
  Activity: Active
[10]
  Activity: Active
